From publication PMC5843917 (Journal of the Renin-Angiotensin-Aldosterone System: JRAAS, 2017)

Assays:
[1] = test system: aldosterone and cortisol; conditions: cited from earlier work
[2] = test system: blood pressure, ACTH-stimulated cortisol; conditions: primary hypertension, all doses tested; cited from earlier work
[3] = test system: urine aldosterone; assay: 24-hour urine aldosterone excretion after multiple dosing; assay type: in vivo, human; conditions: spironolactone 25 mg/d
Procedure, shortened: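 Once-daily oral dosing for 8 days in healthy adults (0.1–100 mg; solution in degassed Sprite; double-dummy with an MR antagonist capsule). Urine pooled over 24 h from pre-dose Day 3 to pre-dose Day 4, and from pre-dose Day 7 to pre-dose Day 8, and assayed for aldosterone. Data ln-transformed and fitted with a mixed model (fixed treatment and period, random subject). Ratios of LS geometric means with 90% CIs.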

[4] = test system: plasma aldosterone; assay: Basal plasma aldosterone concentration; assay type: in vivo, human; conditions: multiple dose, model estimate (CV%)
[5] = test system: plasma aldosterone, corticosterone, 11-deoxycorticosterone; assay: IV ACTH challenge Day 8: plasma aldosterone and precursors; assay type: in vivo, human
Procedure, shortened: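 After 8 days of oral once-daily dosing in healthy adults, an IV ACTH challenge was given 1 h post-dose on Day 8. Plasma aldosterone, corticosterone and 11-deoxycorticosterone were drawn at −15 min (baseline) and at 30 and 60 min post-challenge. Read-out was change from pre-challenge, averaged over 30 and 60 min. Stimulated aldosterone was fitted with a hyperbolic Imax model against dose and plasma drug level.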

[6] = test system: plasma cortisol and 11-deoxycortisol (CYP11B1); assay: IV ACTH challenge Day 8: plasma cortisol and 11-deoxycortisol; assay type: in vivo, human; conditions: spironolactone 25 mg/d
Procedure, shortened: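 IV ACTH challenge 1 h after the Day 8 oral dose, following daily dosing at 0.1–100 mg in healthy adults (crossover with placebo and an MR antagonist). Plasma cortisol and 11-deoxycortisol were drawn at −15, 30 and 60 min. Read-out was mean change from pre-challenge, with cortisol expressed as the average post-challenge concentration over the 1-h period.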

[7] = test system: serum K+; assay: Basal serum potassium after multiple dosing; assay type: in vivo, human; conditions: model estimate (CV%)
[8] = test system: serum K+; assay: Oral K+ challenge Day 7: serum K+ and K+ renal clearance; assay type: in vivo, human
Procedure, shortened: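 On Day 7 of once-daily oral dosing, healthy adults received an oral 40 mEq K+ load 3 h post-dose. Dietary K+ that day was cut by 40 mEq to hold daily intake at 125 mEq. Serum K+ was followed for 5 h post-challenge, and Cavg was taken over 5 h. Renal clearance = urinary excretion / serum AUC. Post-challenge K+ was fitted with a hyperbolic Emax model (additive above placebo).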

[9] = test system: urinary K+ excretion; assay: 24-hour urinary K+ excretion Days 3 and 7; assay type: in vivo, human; conditions: spironolactone 25 mg/d
[10] = Safety and tolerability in healthy subjects; assay type: in vivo, human; conditions: multiple administration, ASEB
Procedure, shortened: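 Two studies in healthy adults confined to the unit: a single ascending oral dose (0.1–300 mg) and once-daily dosing for 8 days (0.1–100 mg) with placebo and an MR antagonist in double-dummy crossover. Safety covered vital signs, ECG, and hepatic and renal laboratory tests. Blood pressure was taken repeatedly over Days 3 and 7. Average MAP = area under the MAP–time curve to 24 h divided by 24 h.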

[11] = cited from earlier work

N#Cc1ccc([C@H]2CCc3cncn32)c(F)c1 [LCI699]
plasma and 24-h urinary aldosterone ([1]; Na+-depleted healthy volunteers, dose-dependent): decreased both plasma and 24-h urinary aldosterone
ACTH-stimulated aldosterone elevation ([1]; all three doses (0.5, 1 and 3 mg)): inhibited ACTH-stimulated aldosterone elevation
ACTH-stimulated cortisol production ([1]; higher dose of 3 mg): significantly inhibited ACTH-stimulated cortisol production
ACTH-stimulated cortisol production [2]: significantly inhibited ACTH-stimulated cortisol production

CC(=O)S[C@@H]1CC2=CC(=O)CC[C@]2(C)[C@H]2CC[C@@]3(C)[C@@H](CC[C@@]34CCC(=O)O4)[C@H]12 [Spironolactone]
effect on urine aldosterone excretion [3]: elevated urine aldosterone excretion
Spironolactone (50 mg) effect on PAC [4]: 49 (19%) pg/ml
effect on PAC following the ACTH challenge ([5]; spironolactone 25 mg/d, Day 8): no effect on PAC
Spironolactone (50 mg) effect on PAC ([5]; stimulated, post-ACTH, model estimate (CV%)): 18 (89%) pg/ml
plasma cortisol after ACTH challenge compared to placebo [6]: No differences
Spironolactone (50 mg) effect on K+ [7]: 0.02 (232%) mM
average serum K+ over 5 h post oral K+ challenge (Cavg, mean±SD) ([8]; spironolactone 25 mg/d, Day 7): 4.5 ± 0.2 mmol/L
Spironolactone (50 mg) effect on K+ ([8]; stimulated, post-K+ challenge, model estimate (CV%)): 0.09 (68%) mM
24-hour urinary K+ excretion (mean±SD) ([9]; Day 3, placebo 99±19): 97 ± 20 mmol
24-hour urinary K+ excretion (mean±SD) ([9]; Day 7, placebo 110±23): 117 ± 17 mmol
effects on mean arterial pressure (MAP) [10]: no clear effects

C[C@]12CCC(=O)C=C1CC[C@@H]1[C@@H]2[C@@H](O)C[C@]2(C=O)[C@@H](C(=O)CO)CC[C@@H]12 [aldosterone]
disappearance half-life of radiolabeled aldosterone [11]: 35 min
